Reference: ChEMBL document CHEMBL1124093, “Peptide derivatives of primaquine as potential antimalarial agents” (J Med Chem, 1988)

Tests used:
Mus musculus [1] = test: Antimalarial activity against Plasmodium berghei in rodent at 80 mg/Kg measured as mean survival time over control (Delta MST); format: functional
Mus musculus [2] = test: Antimalarial activity against Plasmodium berghei in mice (Mus musculus) at 320 mg/kg measured as number of toxic deaths occurring on days 2-5 after infection; format: ADME, organism-based; parameters: dose 320 mg/kg; details: in vivo
Procedure, shortened: (§1)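 Mice infected with blood-induced P. berghei, five animals per group, run by the Osdene et al. method. Doses are expressed as mg primaquine diphosphate/kg. The read-out is the number of deaths attributed to toxicity occurring on days 2-5 after infection.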

Mus musculus [3] = test: Antimalarial activity against Plasmodium berghei in mice (Mus musculus) at 640 mg/kg measured as number of toxic deaths occurring on days 2-5 after infection; format: ADME, organism-based; parameters: dose 640 mg/kg; details: in vivo; procedure, shortened: as §1
Mus musculus [4] = test: Antimalarial activity against Plasmodium berghei in mice (Mus musculus) at 160 mg/kg measured as number of toxic deaths occurring on days 2-5 after infection; format: ADME, organism-based; parameters: dose 160 mg/kg; details: in vivo; procedure, shortened: as §1
Plasmodium cynomolgi [5] = test: Antimalarial activity against Plasmodium cynomolgi in Rhesus monkeys (Macaca mulatta) at 0.316 mg/kg; cured 0 of 2; format: functional
Plasmodium cynomolgi [6] = test: Antimalarial activity against Plasmodium cynomolgi in Rhesus monkeys (Macaca mulatta) at 1 mg/kg; cured 1 of 2

## COc1cc(NC(C)CCCN)c2ncccc2c1 (stereo unspecified) [PRIMAQUINE]
Mus musculus [1]
  Delta MST: 9
Mus musculus [2]
  Toxic deaths: 5
Mus musculus [3]
  Toxic deaths: 5
Mus musculus [4]
  Toxic deaths: 2
Plasmodium cynomolgi [5]
  Cures: 0
Plasmodium cynomolgi [6]
  Cures: 1
